# Source: PubChem
# Only some compounds are listed: those with a hit (about 2.3% of all), similar ones and a draw of the others.
# TRPC4 PAM – positive allosteric modulators of TRPC4, primary screen, cell-based, mouse TRPC4beta, HEK293 mu-opioid, Fluo-4 calcium | Short transient receptor potential channel 4 (Mus musculus), Q9QUQ5 | DAMGO EC20, Fluo-4 Ca2+ flux; hits give high values | B-score at 10 µM | hit rate 0.42% among 310,000 | AID 2227, 2009;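 active means B-score of calcium response area above 5 SD of library B-scores, with initial fluorescence ratio within 5 SD of library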;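 further: B-score of integrated fluorescence ratio over time as area under calcium response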
# TRPC6 act – mouse TRPC6 channel activators, primary screen, cell-based, HEK293, membrane potential dye | B-score at 10 µM | HEK293-TRPC6 membrane potential dye fluorescence; hits give high values | Short transient receptor potential channel 6 (Mus musculus), Q61143 | hit rate 0.13% among 310,000 | AID 2550, 2010;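 active means B-score of the integrated fluorescence ratio above library mean plus 3 SD, and starting fluorescence ratio within library mean plus 5 SD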;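 further: higher score means more depolarization so channel activation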
# Target sequence (Q61143 whole entry, looked up): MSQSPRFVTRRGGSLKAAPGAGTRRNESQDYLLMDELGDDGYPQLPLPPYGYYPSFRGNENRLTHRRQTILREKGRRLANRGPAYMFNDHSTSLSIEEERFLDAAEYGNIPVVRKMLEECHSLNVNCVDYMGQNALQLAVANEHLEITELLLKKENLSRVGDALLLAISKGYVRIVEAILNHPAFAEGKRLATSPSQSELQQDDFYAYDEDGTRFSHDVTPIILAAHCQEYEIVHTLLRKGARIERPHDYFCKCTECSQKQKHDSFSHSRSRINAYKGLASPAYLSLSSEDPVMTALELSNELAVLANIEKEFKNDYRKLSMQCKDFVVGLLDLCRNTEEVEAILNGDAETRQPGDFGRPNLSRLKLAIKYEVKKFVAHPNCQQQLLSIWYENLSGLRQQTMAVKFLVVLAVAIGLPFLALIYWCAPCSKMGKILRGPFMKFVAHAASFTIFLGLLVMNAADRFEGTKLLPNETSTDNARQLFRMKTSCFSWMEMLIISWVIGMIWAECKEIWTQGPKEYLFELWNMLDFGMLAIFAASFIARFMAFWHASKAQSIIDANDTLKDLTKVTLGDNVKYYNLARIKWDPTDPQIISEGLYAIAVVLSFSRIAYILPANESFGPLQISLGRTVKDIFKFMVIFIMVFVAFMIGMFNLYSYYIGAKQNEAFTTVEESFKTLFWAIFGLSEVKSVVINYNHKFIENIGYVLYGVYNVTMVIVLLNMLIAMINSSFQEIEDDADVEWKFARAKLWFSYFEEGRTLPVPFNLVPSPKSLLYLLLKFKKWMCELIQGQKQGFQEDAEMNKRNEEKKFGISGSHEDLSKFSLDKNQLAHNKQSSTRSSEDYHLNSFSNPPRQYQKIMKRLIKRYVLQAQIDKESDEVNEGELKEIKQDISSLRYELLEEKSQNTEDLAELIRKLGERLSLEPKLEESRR
# TRPC4 agonist – activators of mouse TRPC4 channel, primary screen, Fluo4 calcium, HEK293 TRPC4beta/mu-opioid cells; Short transient receptor potential channel 4 (Mus musculus), Q9QUQ5; AID 2237, 2010; hit rate 0.49% among 310,000; Fluo4 calcium fluorescence; hits give high values; B-score at 10 µM;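 active means B-score above 5 SD of library B-scores, and initial fluorescence ratio not above library mean plus 5 SD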;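 further: positive B-score marks a calcium rise read as TRPC4 activation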
#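 System: HEK293 cells stably co-expressing mouse TRPC4beta and mu-opioid receptor; Schedule: Fluo4 dye loading 45 min at room temperature, 110 s recording; Detection: Fluo4 fluorescence, kinetic; Evaluation: B-scored integrated calcium fluorescence ratio; Controls: buffer (low) and maximal DAMGO (high).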
# TRPC4 inh – inhibitors of mouse TRPC4 channel, primary screen, Fluo4 calcium, HEK293 TRPC4beta/mu-opioid cells | Short transient receptor potential channel 4 (Mus musculus), Q9QUQ5 | B-score at 10 µM | DAMGO-evoked Fluo4 calcium flux; hits give low values | AID 2247, 2010 | hit rate 0.39% among 300,000;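 active means B-score over 3 SD under the library average, no early fluorescence shift, positive overall ratio signal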
#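 test system = HEK293 cells with stable TRPC4beta plus mu-opioid receptor expression | detection = Fluo4 Ca2+ flux fluorescence | read-out = integrated fluorescence ratio relative to baseline, converted to per-well B score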
# TRPC6 inh – mouse TRPC6 channel inhibitors, primary screen, cell-based, HEK293, membrane potential dye | ACh-evoked depolarization; hits give low values | B-score at 10 µM | hit rate 1.1% among 310,000 | AID 2553, 2010;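 active means B-score under library mean minus 3 SD, initial fluorescence not abnormally high, positive integrated signal ratio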;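 further: B-score derived from integrated fluorescence ratio over the kinetic read; more negative B-score means stronger inhibition of depolarization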
# TRPC4 spec 2 – second check of whether TRPC6 inhibitors also affect mouse TRPC4 | shares compounds with TRPC6 inh | HEK293 TRPC4/MOR, membrane potential dye fluorescence; channel activated by saturating DAMGO dose | inhibition, % at 10 µM | hit rate 42% among 920;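 active means compounds whose fluorescence signal differed from control wells by over 3 SD, either direction, in both duplicate plates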
# TRPC4 spec – mouse TRPC4 modulation by TRPC6 hits, confirmation, selectivity assay for TRPC6 inhibitor project, cell-based, HEK293 TRPC4/mu-opioid, membrane potential dye. shares compounds with TRPC6 inh. membrane potential fluorescence. hit rate 61% among 920. activity change, negative = inhibition, % at 10 µM;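 active means rise or fall in signal beyond 3 SD of buffer-only wells in both replicate plates, either sign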;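 further: integrated kinetic ratio of fluorescence range over baseline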
# HEK293 MPD ctr 2-1 – nonspecific membrane potential effects, parental HEK293, confirmation, counter-screen for TRPC6 inhibitor project, cell-based, second counter screen; signal change vs control, % at 10 µM; shares compounds with TRPC6 inh; parental HEK293 membrane potential dye fluorescence; maximal acetylcholine challenge after compound addition; hit rate 31% among 920; AID 2779, 2010;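 active means membrane potential signal moving either way by over 3 SD of the maximum-effect control, in both duplicate plates, meaning non-specific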
# HEK293 MPD ctr-1 – membrane potential modulation in parental HEK293, confirmation, counter-screen for TRPC6 inhibitor project, cell-based | shares compounds with TRPC6 inh | parental HEK293 membrane potential dye fluorescence | membrane potential signal change, % at 10 µM | hit rate 60% among 920 | AID 2780, 2010;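 active means membrane potential signal shifting up or down by more than 3 SD of buffer-only wells, on both duplicate plates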
# HEK293 MPD ctr-2 – parental HEK293 membrane potential modulation, confirmation, counter-screen for TRPC6 modulator project, cell-based. shares compounds with TRPC6 inh. membrane potential signal change, % at 10 µM. AID 488924, 2010. membrane potential dye fluorescence. hit rate 51% among 2,400;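 active means membrane potential signal moves up or down beyond 5 SD from buffer-only wells, on both duplicate plates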
# HEK293 MPD ctr 2-2 – parental HEK293 nonspecific activity of TRPC6 modulators, second screen; shares compounds with TRPC6 inh; membrane potential dye fluorescence; after compound, maximal acetylcholine stimulation; inhibition, % at 10 µM; hit rate 14% among 2,400; AID 488926;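 active means membrane potential signal drops by more than 5 SD from the mean control signal, in both duplicate plates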;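 further: plate controls were acetylcholine ECmax control wells for no effect and buffer only wells for full effect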
# TRPC4/MOR mod – TRPC4 modulation by TRPC6 hit compounds, confirmation, selectivity assay for TRPC6 modulator project, cell-based, HEK293 TRPC4/mu-opioid, membrane potential dye, mouse; hit rate 69% among 2,400; membrane potential fluorescence; shares compounds with TRPC6 inh; percent change from control (negative = decrease, positive = increase), % at 10 µM;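 active means membrane potential signal moved up or down beyond 5 SD of buffer control wells, in both duplicate plates, actives on both sides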;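 further: plate controls were assay buffer wells for no effect and DAMGO maximal-effect wells for full effect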
# TRPC4/MOR inh 2 – second check of whether TRPC6 modulators also affect mouse TRPC4. shares compounds with TRPC6 inh. HEK293 TRPC4/mu-opioid, membrane potential dye fluorescence; stimulated with maximal-effect DAMGO. inhibition, % at 10 µM. hit rate 55% among 2,400. AID 488928;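 active means drop in membrane potential signal beyond 5 SD of the control wells in both duplicate plates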;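 further: TRPC4 counter screen for TRPC6 hits run under conditions tuned for TRPC6 not TRPC4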
# TRPC6 block conf – mouse TRPC6 channel inhibitors, confirmation, HEK293 cells, membrane potential dye, duplicate. AID 488960, 2010. inhibition, % at 10 µM. hit rate 43% among 3,300. shares compounds with TRPC6 inh. ACh-evoked depolarization;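 active means fluorescence ratio falls more than 5 SD below the full-stimulation control mean, in both duplicate runs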;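 further: integrated fluorescence ratio of peak minus minimum over baseline after agonist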
# TRPC6 act confirm – mouse TRPC6 channel activators, confirmation, HEK293 cells, membrane potential dye, duplicate | hit rate 11% among 2,800 | activation, % at 10 µM | HEK293-TRPC6 membrane potential dye fluorescence, FDSS | AID 488961, 2010 | shares compounds with TRPC6 inh;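 active means ratio signal rise beyond 5 SD above unstimulated control wells' mean, seen in both duplicate runs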;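 further: plate controls were buffer EC0 wells for no effect and acetylcholine ECmax response for full effect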
# * = called active by the depositor; i = inactive; . = no result shown.
SMILES,TRPC4 PAM,TRPC6 act,TRPC4 agonist,TRPC4 inh,TRPC6 inh,HEK293 MPD ctr-2,HEK293 MPD ctr 2-2,TRPC4/MOR mod,TRPC4/MOR inh 2,TRPC6 block conf,TRPC6 act confirm,others
Nc1ccc(N2CCOCC2)cc1C(F)(F)F,i,i,i,i,i,.,.,.,.,.,.,
COc1ccccc1OCc1ccc(C(=O)N2CCCCC2)o1,i,i,i,i,-5.2*,i,i,i,i,i,i,
COCCCNC(=S)N1CCCN(c2nc3cc(C)c(C)cc3cc2C#N)CC1,i,i,i,i,-5.2*,i,i,i,i,60%*,.,
Cc1nn(CC(=O)Nc2ccc(S(N)(=O)=O)cc2)c(=O)c2ccccc12,i,i,i,i,i,.,.,.,.,.,.,
O=C(Oc1ccc2c(c1)OCC2=O)c1ccccc1,i,i,i,i,-5.8*,i,i,i,i,i,.,
CC(C)(C)c1cc(C(=O)NCCN2CCCC2)cc(C(C)(C)C)c1,i,i,i,i,i,.,.,.,.,.,.,
Cc1nc(=S)c2ccccc2[nH]1,i,i,i,i,i,.,.,.,.,.,.,
Cc1cccc(NC(=O)NCC2CC2)c1,i,i,i,i,i,.,.,.,.,.,.,
Cc1c(C)n(C)c2ccc(C(=O)NCCCN3CCN(c4ccccc4F)CC3)cc12,i,i,i,i,-7.3*,i,i,i,67%*,42%*,i,
CC(=Nc1ccccc1)c1sc2ccccc2c1O,i,13*,i,i,i,395%*,i,56%*,i,i,116%*,
COc1ccc(CCNC(=O)c2cc3c(=O)n4ccccc4nc3n(C3CCCCC3)c2=N)cc1,i,i,i,i,i,.,.,.,.,.,.,
Cc1ccccc1NC(=S)NCc1ccccc1,i,i,i,i,i,.,.,.,.,.,.,
CC(C)Sc1nc(N)c2c3c(sc2n1)CN(C)CC3,i,i,i,i,i,.,.,.,.,.,.,
CC(=O)C1=C(C)NC(=O)CC1c1ccc(Br)cc1 (stereo not drawn),i,i,i,i,i,.,.,.,.,.,.,
COc1cc(OC)c(C(=O)Nc2ccncc2)cc1OC,i,i,i,i,-5.1*,i,72%*,-8.5%*,36%*,46%*,i,
CCOC(=O)C1(CC2CCCCO2)CCN(Cc2cccnc2)CC1 (stereo not drawn),i,i,i,i,i,.,.,.,.,.,.,
CCOC(=O)Cn1c(-c2ccccn2)nc2ccccc21,i,i,i,i,i,.,.,.,.,.,.,
c1cc2c3c(cccc3c1)C(N1CCCCCC1)=N2,i,i,i,i,-12*,-208%*,i,-46%*,68%*,i,i,
C[C@]12C=CC(=O)C=C1CC[C@@H]1C2=CC[C@]2(C)[C@@H](C(=O)CN3CCN(c4cc(N5CCCC5)nc(N5CCCC5)n4)CC3)CC[C@@H]12,i,i,i,i,-6.7*,-238%*,i,-54%*,64%*,69%*,i,
COc1ccc(/C=N/NC(=O)c2nn(-c3ccc(Cl)cc3)c(=O)c3c(N)scc23)cc1,i,i,i,i,-6*,-77%*,i,-22%*,36%*,i,i,
CCC(=O)C1CCCN(C(=O)CCc2nnc(C3(c4ccc(Cl)cc4)CCC3)o2)C1 (stereo not drawn),i,i,i,i,i,.,.,.,.,.,.,
COc1cccc(Cl)c1NC(=O)N1CCN(c2cc(C)nc3ccccc23)CC1,i,i,i,i,-9.7*,-146%*,i,-38%*,74%*,48%*,i,
CCc1cc2c(-c3ccccc3)cc(=O)oc2c(CN2CCOCC2)c1O,i,i,i,i,-5.1*,i,i,14%*,i,50%*,.,
COc1ccc2c(c1)c(C(O)CN1CCC(Cc3ccccc3)CC1)c(C)n2C (stereo not drawn),i,i,i,i,-12*,.,.,.,.,78%*,i,TRPC4 spec 2=26%*;TRPC4 spec=-13%*;HEK293 MPD ctr 2-1=i;HEK293 MPD ctr-1=-221%*
O=C(CSc1nc(O)c(Cc2ccccc2)c(=O)[nH]1)Nc1nnc(SCc2ccccc2)s1,i,20*,i,i,i,308%*,i,58%*,i,i,142%*,
